# MT1-MMP act inh = blockers of MT1-MMP proenzyme processing, primary screen, HT1080 RFP-PRO-GFP cells, GFP/RFP fluorescence; Matrix metalloproteinase-14 (Homo sapiens), P50281; AID 651647, 2012; GFP/RFP ratio change, % at 20 µM; GFP/RFP ratio fluorescence, overnight; percent of plate control window, DMSO zero; hit rate 0.061% among 360,000;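 active means GFP/RFP ratio change of at least 30% with cell ATP level not reduced by more than half and red fluorescence within 50% of control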
#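 Assay system: HT1080 RFP-PRO-GFP cells. Benchmarks: DMSO vehicle wells and RFP-L50D-GFP reporter cell wells. Times: overnight cell settling, then overnight compound exposure, 37 °C, 5% CO2. Compound: 20 µM single dose, 1% DMSO. Read-out basis: GFP/RFP fluorescence ratio.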
# PG9 binder = binders of HIV-1 gp120 antibody PG9, primary screen, biochemical, TR-FRET; HIV-1 gp120 / PG9 antibody interaction; TR-FRET gp120-PG9 antibody binding; inhibition, % at 6.7 µM; hit rate 0.43% among 360,000; AID 624416, 2012; in the data active means inhibition above about 8.5%
# NR1D1 modulator = modulators of Rev-erb alpha DNA binding, primary screen, biochemical, FITC-DNA, fluorescence polarization, uHTS; activity, % at 10 µM; Rev-erbα–FITC-DNA binding, 90 min; hit rate 0.79% among 370,000;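 active means activity above about 14%, limit read from the data; passing the limit was not always enough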;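 further: 0% = DMSO wells with 35 nM protein and 100% = DMSO wells with 750 nM protein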
# NR2E3 ag-1 = NR2E3 agonists in two-hybrid cells, primary screen, cell-based, luminescence, CHO-S, Gal4-NCOR/VP16-NR2E3. inhibition of corepressor binding, % at 3.98 µM. luciferase. hit rate 0.35% among 360,000. Photoreceptor-specific nuclear receptor (Homo sapiens), Q9Y5X4;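 active means inhibition above the mean of all tested compounds plus 3 SD, cut at about 70% in these data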;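 further: 0% = DMSO with NR2E3 transfected cells and 100% = cells lacking NR2E3 construct; higher means lower luciferase signal from less NR2E3 corepressor binding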
# Target sequence (Q9Y5X4 whole entry, looked up, the tested form may be a part): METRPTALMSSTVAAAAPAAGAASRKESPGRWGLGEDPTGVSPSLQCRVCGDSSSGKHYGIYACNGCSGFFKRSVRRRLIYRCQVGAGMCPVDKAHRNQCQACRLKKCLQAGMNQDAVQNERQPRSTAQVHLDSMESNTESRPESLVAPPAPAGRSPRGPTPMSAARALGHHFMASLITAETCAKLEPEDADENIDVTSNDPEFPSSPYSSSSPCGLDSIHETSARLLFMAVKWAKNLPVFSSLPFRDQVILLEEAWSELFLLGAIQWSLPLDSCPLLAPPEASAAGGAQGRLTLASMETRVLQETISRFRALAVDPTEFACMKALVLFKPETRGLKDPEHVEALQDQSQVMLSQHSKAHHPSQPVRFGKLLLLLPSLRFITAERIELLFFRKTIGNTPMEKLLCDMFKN
# NR2E3 ag-2 = inhibitors of NR2E3-RetCOR corepressor binding, primary screen, NR2E3 agonist project, biochemical, TR-FRET, GST-NR2E3, biotin-RetCOR; 1536-well; inhibition of corepressor binding, % at 4.78 µM; hit rate 0.12% among 320,000; AID 2300, 2010;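 active means percent inhibition above the cutoff of mean plus 3 SD of all tested compounds, set per screening campaign, cut at about 20% in these data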;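 further: 0% = DMSO wells and 100% = biotin wells as full block of FRET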
#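 Material: NR2E3–RetCOR corepressor complex / Incubation: Compound–protein incubation for 5 h at 4 °C / Dosing: compound at 4.8 µM, single dose / Detection: time-resolved FRET / Benchmarks: high control biotin, low control 0.6% DMSO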
# SKN-1 block = suppressors of acrylamide-induced Pgst-4::GFP reporter in worms, primary screen, SKN-1 inhibitor project, whole organism, uHTS, GFP/RFP fluorescence ratio, strain VP596; C. elegans VP596 Pgst-4::GFP/RFP ratio, 24 h; inhibition, % at 21.8 µM; hit rate 0.49% among 360,000; AID 624304, 2012;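 active means interference check ratio from 0.5 to 1.5 plus GFP to RFP signal ratio inhibition reaching or exceeding a fixed threshold, cut at about 30% in these data, passing the limit was not always enough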
# Rev-erbA confirm = modulators of Rev-erb alpha DNA binding, confirmation, biochemical, FITC-DNA, fluorescence polarization, single point | shares compounds with NR1D1 modulator | 90 min | activation, % at 25 µM | hit rate 61% among 3,000 | AID 1259319, 2017;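 active means activation at or above a set limit, or at least 3 SD above the negative control mean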;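 further: 0% = 35 nM protein with DMSO and 100% = 750 nM protein high control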
# RORg counter = modulation of RORgamma DNA binding, dose response, counter-screen for Rev-erb alpha modulator project, biochemical, fluorescence polarization, FITC-DNA; shares compounds with NR1D1 modulator; purified RORgamma protein-FITC-DNA binding; IC50, µM; hit rate 8% among 910; AID 1259320, 2017;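 active means Compounds whose fitted half-maximal concentration for disrupting protein-DNA binding is below 10 micromolar; the record names Rev-erb in its text, so the target is in doubt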
# Starred values were filed as active, the others as inactive; i = inactive; · = no result given. This is a sample that favours compounds with a hit; in the whole collection about 1.9% have one here.
SMILES,MT1-MMP act inh,PG9 binder,NR1D1 modulator,NR2E3 ag-1,NR2E3 ag-2,SKN-1 block,Rev-erbA confirm,others
COC(=O)c1cn(NC(=O)Cc2ccc(OC)c(OC)c2)c(=O)c2ccccc12,0.8,0.6,12.3*,19.1,-0.8,13.5,-0.2,
CC(=O)Nc1ccc(Nc2cc(C)nc3c(-c4ccc(Cl)cc4)c(C)nn23)cc1,-2.1,0.5,19.5*,-10.3,-1.0,-6.3,6.8,
CC(=O)c1sc(NC(=O)c2oc3ccc(F)cc3c2C)nc1C,1.4,0.3,53.8*,-78.7,·,6.6,45.9*,RORg counter=>40
CCOC(=O)c1c(-c2ccccc2)csc1NC(=O)c1cccc(N2C(=O)CCC2=O)c1,0.1,1.3,26.0*,-12.3,1.5,2.6,9.0,
O=C(CCNC(=O)c1ccccc1)OCC(=O)c1cccc(Cl)c1,-5.2,-0.1,-1.2,4.9,4.5,-1.6,·,
CCOC(=O)c1nnn2c1nc(Nc1cccc(C(F)(F)F)c1)c1ccccc12,-0.3,-1.9,48.9*,2.1,1.1,11.6,38.3*,RORg counter=>40
COc1ccc(C(C(=O)Nc2c(C)cccc2C)N2CCN(C)CC2)cc1 (stereo unspecified),-4.6,-0.1,0.4,·,·,4.6,·,
Clc1cccc(CSc2nccn2-c2ccccc2)c1,1.7,2.2,7.6,-17.9,-0.2,11.8,·,
CCC(C)(C)c1ccc(OCCCC[n+]2cccc(C)c2)c(C(C)(C)CC)c1,-50.1,-2.7,33.5*,10.4,·,-1.2,44.2*,RORg counter=>40
CCCn1c(N)c(C(=O)CSc2nc3ncc(Cl)cc3[nH]2)c(=O)n(C)c1=O,4.5,2.9,65.7*,-13.1,3.6,4.9,17.0*,
CCCSc1nc(SCC(=O)NCc2ccccc2)c2c3c(sc2n1)COC(C)(C)C3,-4.2,-0.3,45.3*,-13.8,0.1,-1.2,14.7,
Cn1c(SCC(=O)Nc2cccc(F)c2)nnc1-c1cc2ccccc2o1,-0.4,2.1,75.3*,-15.0,-64.2,18.5,102.3*,RORg counter=>40
CC1=C(C(=O)OC2CCCCC2)C(c2ccccc2Br)NC(=O)N1 (stereo unspecified),2.5,0.0,15.1*,-26.3,1.9,1.0,15.2,
Cc1ccc2nc(N3CCN(C=O)CC3)nc(-c3ccccc3)c2c1,-4.3,-1.3,-3.4,-18.2,-3.1,-1.7,·,
N#CC1=C(N)Oc2cc3ccccc3cc2C1c1cccs1 (stereo unspecified),-19.7,-2.1,0.3,-59.4,4.0,14.2,·,
CN(C)/C=N/c1ncc(C(=O)c2ccccc2)s1,3.9,-1.0,-4.5,-84.7,3.0,24.7,·,
O=C(Nc1ccccn1)c1sc2cccc(F)c2c1Cl,-2.2,1.2,25.4*,-140.4,-0.7,1.9,9.4,
COC(=O)c1ccccc1NC(=O)COC(=O)c1ccccc1N=Nc1ccc(N(C)C)cc1,11.0,-2.5,26.1*,-9.0,-5.8,10.9,29.3*,
CN(C)/C=N/c1ncc(C(=O)c2ccc(-c3ccccc3)cc2)s1,-1.1,1.5,16.5*,-50.3,3.9,12.2,10.2,
O=C(Nc1ccccc1Cl)c1cccs1,12.2,-1.0,-4.0,-14.5,3.5,-6.6,·,
C=CCN1C(=O)/C(=C2/Sc3ccc(OC)cc3N2C)SC1=NCc1ccccc1,-7.7,-1.5,55.2*,-2.6,3.7,4.7,47.1*,RORg counter=>40
CC1(Cc2ccccc2C#N)C(=O)Nc2ccc(-c3ccccc3)cc21 (stereo unspecified),0.6,-1.1,35.6*,-12.4,·,30.1,51.0*,RORg counter=>40
COc1cc2c(cc1OC)CSC1C(=O)N(C)C(SC2)C(=O)N1C,·,·,0.1,·,·,·,·,
O=C(NCc1ccc2c(c1)OCO2)C1CCC(CNS(=O)(=O)c2cccc3nsnc23)CC1 (stereo unspecified),1.5,1.4,33.8*,-3.9,3.4,3.2,28.1*,RORg counter=>40
Cc1ccc(CN2CC(N3CCN(CCO)CC3)CS2(=O)=O)cc1 (stereo unspecified),1.6,-0.7,3.1,-1.7,·,3.0,·,
SMILES,MT1-MMP act inh,PG9 binder,NR1D1 modulator,NR2E3 ag-1,NR2E3 ag-2,SKN-1 block,Rev-erbA confirm,others
CCOC(=O)CC1(CC)Oc2ccccc2N1S(=O)(=O)c1ccc(C)cc1 (stereo unspecified),-3.3,-1.3,-4.6,·,·,8.3,·,
COCCN=C1NN=C(c2cc(C)n(CC3CCCO3)c2C)CS1 (stereo unspecified),1.2,0.5,-2.1,-16.7,-0.5,2.5,·,
C=CCC1(CC=C)CCCN1C(=O)c1cc(COc2cccc(OC)c2)on1,3.1,-1.3,2.2,14.0,-0.7,29.7,·,
N#Cc1ccc(S(=O)(=O)NC(=O)[C@H]2O[C@@H](n3ccc(=O)[nH]c3=O)[C@H](O)[C@@H]2O)cc1,·,-0.1,8.9,·,·,·,·,
COc1ccc(NC(=O)c2oc3ccccc3c2NC(=O)COc2ccccc2OC)c(OC)c1,7.9,-1.5,42.5*,-9.3,-0.4,-11.3,30.7*,
C[C@H](CO)N1C[C@H](C)[C@@H](CN(C)Cc2ccccc2)Oc2c(NS(=O)(=O)c3ccccc3)cccc2C1=O,4.4,-2.3,-3.8,-23.4,·,-2.6,·,
OC[C@H]1OC([S-])[C@H](O)[C@@H](O)[C@@H]1O.[Au+] (stereo partly specified),·,·,-30.2,·,·,·,·,
CCc1nc(SCC(=O)Nc2nccs2)c2oc3ccccc3c2n1,-4.9,5.5,15.1*,8.4,-1.5,15.5,18.0*,
CC(OC(=O)OC1CCCCC1)OC(=O)C1=C(CSc2nnnn2CCN(C)C)CS[C@@H]2[C@H](NC(=O)Cc3csc(N)n3)C(=O)N12 (stereo partly specified),·,·,-7.1,·,·,·,·,
COc1ccc2oc(C(=O)Nc3nnc(C)s3)c(C)c2c1,7.9,-0.2,2.3,-131.2,2.0,9.5,·,
C=CCNC(=O)C1CC1(c1cccc(C)c1)c1cccc(C)c1 (stereo unspecified),6.9,-0.6,-3.7,-18.8,3.0,-3.7,·,
O=C(CC(NC(=O)c1ccccc1Cl)c1ccccc1)NC1=NCCS1 (stereo unspecified),-6.9,-0.8,5.1,-12.4,-0.9,5.6,·,
CC(C)Cc1nc2sc3c(=O)[nH]cnc3c2c2c1CCC2,7.6,3.7,38.1*,-3.0,0.7,8.0,9.4,
COc1ccc(NC(=O)C(Cl)=C(Cl)Cl)cn1,-0.3,-1.4,-3.8,-27.6,·,0.0,·,
